Results on 23 compounds are retold here after PubChem BioAssay AID504409 (Broad Institute, 2011).

Results filed as inconclusive are left out. Calls of active or inactive are those of the source.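 Rule for the calls: active = fitted curve reaches caspase activation of 10% of the positive control signal in every replicate test; inconclusive = tests disagree, or a test had a flat mid-level or poor fit; inactive = every replicate test called inactive.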

A short description of test [1]: apoptosis induction in A1/BIM co-expressing fibroblasts – cell-based, Flag-A1-IRES-BIM MEF, luminescence, dry powder, set 3, orthogonal assay for A1 inhibitor project, dose response (AID 504409). To be noted: MEF Flag-A1-IRES-BIM, caspase-Glo luminescence, 3 h; at 35 µM (top of the series). A digest of the protocol: (§1)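 System: mouse embryonic fibroblasts primed with alternate Flag-A1-IRES-BIM construct. Medium: RPMI-1640, 10% heat-inactivated FBS. Doses: 100 nL pinned compound per well. Timing: 3 h exposure (37 °C, 5% CO2), 1 h room-temperature detection. Detection: CaspaseGlo luminescence. Read-out basis: caspase activation level from luminescent signal.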

For test [2], the system named is MEF Flag-A1-IRES-BIM, caspase-Glo luminescence, 3 h. Described as above. A digest of the protocol: as §1

Consider `CCn1c(=O)c(Sc2ccc(C)cc2)c(Sc2ccc(C)cc2)c2ccccc21`, for which the caspase activation in test [1] is 2.86% (inactive).

As for `CCn1c(=O)c([N+](=O)[O-])c(Cl)c2ccccc21`, in test [2], the AC10 was 1.49 µM.

In the case of `COc1c([N+](=O)[O-])c(=O)n(C)c2ccccc12`, the caspase activation in test [1] is 1.51% (inactive).

Turning to `COc1ccc(CCNc2nc(N3CCCC3)nc(N3CCCC3)n2)cc1OC`, the caspase activation in test [1] was -0.336% (inactive).

As to `Cc1ccc(Sc2c(Sc3ccc(C)cc3)c3ccccc3n(C)c2=O)cc1`, the caspase activation in test [1] is -0.308% (inactive).

Take `C/C(=N\Nc1nc(N2CCCCC2)nc(N2CCCCC2)n1)c1ccc(F)cc1`: in test [1], the caspase activation is 0.551% (inactive).

Turning to `COc1nc2ccccc2c(Sc2ccc(C)cc2)c1[N+](=O)[O-]`, in test [1], the caspase activation is 2.16% (inactive).

As to `O=c1[nH]c2ccccc2c(O)c1[N+](=O)[O-]`, in test [1], the caspase activation is 0.941% (inactive).

Turning to `CCn1c(=O)c([N+](=O)[O-])c(Sc2ccc(C)cc2)c2ccccc21`, the caspase activation in test [1] was 1.63% (inactive).

With `CC1(C)CCC(c2ccc(Cl)cc2)=C(CN2CCN(c3ccc(C(=O)NS(=O)(=O)c4ccc(N[C@H](CCN5CCOCC5)CSc5ccccc5)c(S(=O)(=O)C(F)(F)F)c4)cc3)CC2)C1`, in test [2], the AC10 was 0.689 µM.

As for `Cn1c(=O)c(Sc2ccccn2)c(Sc2ccccn2)c2ccccc21`, in test [1], the caspase activation was 1.87% (inactive).

With `COCCn1c(=O)c(Sc2ccc(C)cc2)c(Sc2ccc(C)cc2)c2ccccc21`, the caspase activation in test [1] was -0.209% (inactive).

Turning to `COCCn1c(=O)c([N+](=O)[O-])c(Cl)c2ccccc21`, the AC10 in test [2] was 1.46 µM.

As for `Cn1c(=O)c([N+](=O)[O-])c(S(C)(=O)=O)c2ccccc21`, the AC10 in test [2] is 3.06 µM.

With `O=c1[nH]c2ccccc2c(Cl)c1[N+](=O)[O-]`, the AC10 in test [2] was 3.38 µM.

Regarding `Cc1ccc(Sc2c(Sc3ccc(C)cc3)c3ccccc3n(Cc3ccccc3)c2=O)cc1`, the caspase activation in test [1] was -0.908% (inactive).

With `O=C(COc1ccc(Cl)cc1Cl)NNc1nc(N2CCOCC2)nc(N2CCOCC2)n1`, the caspase activation in test [1] was -1.06% (inactive).

`COc1ccc(CCNc2nc(N3CCOCC3)nc(N3CCOCC3)n2)cc1OC`: the caspase activation in test [1] is 0.077% (inactive).

As for `Cn1c(=O)c([N+](=O)[O-])c(Cl)c2ccccc21`, the AC10 in test [2] is 1.84 µM.

Turning to `Cc1ccc(S(=O)(=O)c2c([N+](=O)[O-])c(=O)n(C)c3ccccc23)cc1`, the AC10 in test [2] is 4.11 µM.

`COCCn1c(=O)c([N+](=O)[O-])c(Sc2ccc(C)cc2)c2ccccc21`: the AC10 in test [2] is 15.5 µM.

On to `Cn1c(=O)c([N+](=O)[O-])c(Sc2ccccn2)c2ccccc21`, for which, in test [2], the AC10 is 3 µM.

Take `COc1ccc(N2CCN(c3nc(NCCc4ccc(OC)c(OC)c4)nc(N4CCOCC4)n3)CC2)cc1`: in test [1], the caspase activation is 0.186% (inactive).
